# Only some compounds are listed: those with a hit (about 1.3% of all), similar ones and a draw of the others.
# PERK inhibitor – block of dimerizer-induced PERK translation repression, primary screen, PERK inhibitor project, CHO PERK-DD cells, SEAP luminescence, HTS. Eukaryotic translation initiation factor 2-alpha kinase 3 (Homo sapiens), Q9NZJ5. CHO PERK-DD fusion, SEAP luminescence translation reporter. inhibition, % at 5.6 µM. hit rate 0.17% among 220,000. AID 1416, 2008;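 active = inhibition above the mean inhibition of all tested compounds plus 3 SD, set separately per screening campaign, cut at about 2.9% in these data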;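 note: PERK kinase domain activated by AP20187 dimerizer at 100 nM; 0% = DMSO with dimerizer and 100% = rapamycin at 8.4 µM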
# PKD1 inh – inhibitors of human PKD1 kinase, biochemical, fluorescence polarization; inhibition, % (no concentration beside the values); PKD1 kinase fluorescence polarization assay; AID 797, 2007; hit rate 0.056% among 200,000; Serine/threonine-protein kinase D1 (Homo sapiens), Q15139; in the data active = inhibition above about 50%
# Target sequence (Q15139 whole entry, looked up): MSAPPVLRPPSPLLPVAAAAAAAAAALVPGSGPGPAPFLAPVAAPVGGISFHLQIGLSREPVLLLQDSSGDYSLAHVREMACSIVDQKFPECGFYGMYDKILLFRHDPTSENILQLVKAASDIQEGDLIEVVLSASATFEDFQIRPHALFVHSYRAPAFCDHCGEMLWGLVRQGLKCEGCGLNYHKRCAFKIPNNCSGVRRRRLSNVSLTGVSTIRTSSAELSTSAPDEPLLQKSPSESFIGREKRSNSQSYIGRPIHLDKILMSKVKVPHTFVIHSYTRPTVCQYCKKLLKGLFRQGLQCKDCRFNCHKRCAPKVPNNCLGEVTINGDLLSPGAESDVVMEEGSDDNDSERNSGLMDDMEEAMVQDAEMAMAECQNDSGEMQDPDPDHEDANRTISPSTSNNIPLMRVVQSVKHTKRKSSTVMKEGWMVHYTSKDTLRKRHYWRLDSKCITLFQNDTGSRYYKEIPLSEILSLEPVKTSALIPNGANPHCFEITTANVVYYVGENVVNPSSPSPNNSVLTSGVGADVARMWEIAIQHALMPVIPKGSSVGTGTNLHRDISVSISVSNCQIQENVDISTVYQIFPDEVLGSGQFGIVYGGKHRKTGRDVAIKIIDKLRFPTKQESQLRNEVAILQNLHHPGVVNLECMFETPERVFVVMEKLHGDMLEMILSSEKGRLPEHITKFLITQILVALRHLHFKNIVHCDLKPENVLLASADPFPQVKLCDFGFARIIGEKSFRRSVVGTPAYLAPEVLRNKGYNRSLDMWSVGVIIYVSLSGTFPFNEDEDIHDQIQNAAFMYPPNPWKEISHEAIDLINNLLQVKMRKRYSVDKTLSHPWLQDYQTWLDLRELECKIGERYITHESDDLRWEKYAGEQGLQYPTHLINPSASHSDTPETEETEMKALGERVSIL
# Rad51 HR inh – human RAD51 strand exchange inhibitors, primary screen, biochemical, fluorescence | DNA repair protein RAD51 homolog 1 (Homo sapiens), Q06609 | hit rate 0.085% among 200,000 | inhibition, % at 10 µM | hRad51 DNA strand exchange, fluorescence dequenching;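 active = inhibition above 40% at the single screening dose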;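 note: 0% = DMSO control wells and 100% = blanks with heterologous ssDNA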
#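 System: hRad51 filaments on single-stranded DNA; reagent: Fluorescein- and BHQ1-tagged 47-mer duplex; compound dosing: one concentration, 10 µM final; timing: filaments 15 min 37 °C, then compound 30 min; measured by: fluorescein emission 520 nm, excitation 485 nm; benchmarks: per-plate controls and blanks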
# Hck Nef HTS – inhibitors of Nef-activated human Hck kinase, primary screen, biochemical, Z-Lyte FRET, 384-well, Hck-YEEI; Tyrosine-protein kinase HCK (Homo sapiens), P08631; Recombinant Hck-YEEI plus Nef, Z-Lyte FRET kinase assay; inhibition, % at 20 µM; hit rate 0.68% among 220,000; AID 463187, 2010;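 active = Hck-Nef kinase inhibition above about 50%, limit read from the data; inactive = inhibition below that limit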;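 note: 0% = DMSO with Hck plus Nef and 100% = Hck alone without Nef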
# MDM2 E3 inh – MDM2-luciferase reporter signal enhancers, primary screen, MDM2 E3 ligase inhibitor project, cell-based, luminescence, 1536-well | E3 ubiquitin-protein ligase Mdm2 (Homo sapiens), Q00987 | cell-based MDM2 ubiquitination luciferase reporter, 2 h; 0 = plate control, 100 = twice control, blank-subtracted | signal enhancement, % at 5 µM | hit rate 0.11% among 210,000;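 active = signal enhancement of 30% or more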;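 note: luminescence tracks abundance of the self-degrading MDM2-luciferase fusion protein; higher signal means inhibition of MDM2 E3 ligase activity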
#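 test system = mammalian cells stably expressing self-ubiquitinating, self-degrading MDM2 E3–luciferase fusion | quantity = 2000 cells/well | incubation = cell settling 4 h, compound treatment 2 h, both 37 °C | signal = luminescence with SteadyLite reagent, 15 min at room temperature | evaluation = % enhancement relative to plate controls after blank subtraction | benchmarks = plate controls and plate blanks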
# TAG inh – inhibitors of triacylglycerol accumulation, primary screen, cell-based, uHTS, fluorescence, H9c2 | AID 651582, 2012 | hit rate 0.66% among 230,000 | H9c2 cells, Nile Red lipid (TAG) fluorescence; cells loaded with 200 µM oleic acid | inhibition, % at 12.5 µM;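 active = pattern-corrected inhibition of lipid staining of at least 50% with the nuclear-stain viability signal not falling by more than 50%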;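 note: 0% = DMSO wells and 100% = triacsin C control wells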
# TAG conf – triacylglycerol accumulation inhibitors, retest, confirmation, cell-based, single concentration, Nile Red fluorescence, H9c2 | shares compounds with TAG inh | H9c2 lipid accumulation; cells loaded with 200 µM oleic acid | inhibition, % at 12.5 µM | hit rate 71% among 990 | AID 651629, 2012;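 active = mean inhibition across replicates of 40% or more; inactive = mean inhibition below 40%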;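 note: plate controls were DMSO only wells for no effect and Triacsin C treated wells for full effect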
# * hit, by the source's call; / = no result shown.
SMILES,PERK inhibitor,PKD1 inh,Rad51 HR inh,Hck Nef HTS,MDM2 E3 inh,TAG inh,TAG conf
COC(=O)c1sc(-c2ccc(Cl)cc2)cc1NC(=O)c1ccccc1C(=O)O,1,/,23,23,-2,9,/
c1cc2c(cc1Oc1nc(N3CCOCC3)nc(N3CCOCC3)n1)OCO2,-1,10,1,8,-4,59*,29
COc1cc(OC)cc(-c2c(C#Cc3ccsc3)c3cc(-c4cnc(OC)nc4)ccc3n2C)c1,/,/,/,/,/,27,/
CCOc1ccc2nc(NC(=O)CN3CCN(C)CC3)sc2c1,0,-1,14,0,-4,68*,38
COc1ccc(C(=O)NNC(=O)C(Cc2ccc(O)cc2)NC(=O)c2ccccc2NC(=O)c2ccc(OC)cc2)cc1 (stereo unspecified),0,-6,2,22,-2,/,/
Cc1ccc(N2C(=O)C3CC(c4ccccc4)=C4C5C=CC(C6C(=O)N(c7ccc(C)cc7C)C(=O)C56)C4C3C2=O)c(C)c1 (stereo unspecified),-1,-1,-8,5,-12,51*,53*
O=c1nc(N/N=C/C=C/c2ccccc2)cn[nH]1,2,/,4,7,-73,64*,-7
COc1ccc(OC)c(NC(=O)Nc2nc(C(N)CCc3ccccc3)cs2)c1 (stereo unspecified),/,/,/,/,/,103,/
C=CCn1c(N)c(C(=O)Nc2ccccc2)c2nc3ccccc3nc21,0,7,-12,3,-5,78*,88*
COCCNc1oc(/C=C/c2cccc(OC)c2)nc1S(=O)(=O)c1ccccc1,/,/,/,/,/,0,/
Cc1cccc(N2CCN(C(=O)c3ccncc3)CC2)c1C,0,-3,-4,1,1,-8,/
COC(=O)CC1C(=O)NCCN1C(=O)c1ccc(S(=O)(=O)N2CCOCC2)cc1 (stereo unspecified),1,-6,4,14,3,61*,7
CC(C)CNC(=O)C(=O)NCCC1CCCCN1S(=O)(=O)c1cccs1 (stereo unspecified),/,/,/,/,/,10,/
O=C1CCCC2=C1C1(CCCC1)N=C(Nc1nc3cc(-c4ccccc4)ccc3o1)N2,/,/,/,/,/,62*,71*
O=C(Nc1ccccn1)Nc1ccccc1Cl,/,/,/,/,/,13,/
O=C(CCl)N(CCCNC(=O)C(F)(F)F)c1ccc([N+](=O)[O-])cc1,0,/,-1,1,-4,68*,56*
COc1ccc(Oc2nc(-c3ccccn3)nc3ccccc23)cc1,0,/,22,4,-13,62*,53*
COc1cc2c(c(OC)c1OC)-c1ccc(OC)c(=O)cc1C(NC(=O)c1ccccc1)CC2 (stereo unspecified),/,/,/,/,/,55*,69*
Cc1ccccc1OCCNc1cc(N2CC(C)NC(C)C2)ccc1[N+](=O)[O-] (stereo unspecified),-1,-6,-3,35,-7,56*,62*
C=CCn1c(SCC(=O)Nc2ccc(N3CCOCC3)cc2)nc2ccccc2c1=O,/,/,/,/,/,8,/
C[C@]12c3[nH]c4ccccc4c3CCN1C(=O)C(CC(=O)NCC13CC4CC(CC(C4)C1)C3)C[C@@H]2C(=O)N1CCCCC1 (stereo partly specified),/,/,/,/,/,83*,61*
O=C(NCC(c1ccc(F)cc1)N1CCOCC1)c1ccc([N+](=O)[O-])o1 (stereo unspecified),/,/,/,/,/,51*,76*
COc1ccc2[nH]c3c(c2c1)CCN1C(=O)C(CC(=O)NC/C=C(\C)CCC=C(C)C)C[C@H](C(=O)N(C(C)C)C(C)C)[C@@]31C (stereo partly specified),/,/,/,/,/,55*,55*
O=C(Nc1ccccc1N1CCCCC1)c1cc(S(=O)(=O)N2CCOCC2)ccc1F,/,/,/,/,/,18,/
O=C(NCCOc1nc(N2CCOCC2)nc(N2CCOCC2)n1)Nc1ccccc1,0,-5,-4,-1,-22,54*,30
SMILES,PERK inhibitor,PKD1 inh,Rad51 HR inh,Hck Nef HTS,MDM2 E3 inh,TAG inh,TAG conf
Cc1cc(C(=O)O)ccc1-c1ccc(/C=C2\NC(=O)N(Cc3ccccc3Cl)C2=O)o1,1,1,1,37,3,/,/
CC(C)(C)c1cc(NC(=O)C2(C)CCN2C(=O)C2(c3ccccc3)CCCC2)no1 (stereo unspecified),/,/,/,/,/,53*,40
Cc1cc2c(N=NC(=O)C3CC3c3ccccc3)c(O)[nH]c2cc1Br (stereo unspecified),1,7,3,3,5,/,/
COc1cccc(Nc2nnc(SCc3cc([N+](=O)[O-])cc4c3OCOC4)s2)c1,-2,0,0,1,22,53*,42*
CCOC(=O)c1c(CN2CCNCC2)nc2ccc(Cl)cc2c1-c1ccccc1,/,/,/,/,/,70*,78*
CCC(C)(C)NC(=O)C(c1ccccc1F)N(Cc1ccco1)C(=O)c1csnn1 (stereo unspecified),0,-10,-5,9,-2,53*,19
O=C(NCc1ccc(F)cc1)c1cc2c(cc1Cl)N1CCCCCC1=NS2(=O)=O,/,/,/,/,/,-15,/
Cc1ccc(NC(=O)N2CCCC2C(=O)Nc2ccc(-n3cnnn3)c(C)c2)cc1 (stereo unspecified),0,-7,/,-22,-1,-12,/
O=S1(=O)N=C2CCCCCN2C(c2ccc(F)cc2)N1 (stereo unspecified),-1,-1,4,9,-90,1,/
CCN(CC)CCn1c2c(c(SCC(=O)Nc3cccc4ccccc34)nc1=O)CCCC2,/,/,/,/,/,-4,/
O=C(Nc1nc2nc(-c3ccccc3)cc(-c3ccccc3)n2n1)c1ccco1,-2,9,0,1,-15,64*,31
Cc1ccc(C(=O)OCC(=O)Nc2cccc(S(=O)(=O)NC3=NCCCCC3)c2)c(C)c1,-1,-7,-3,-18,1,78*,12
O=C(N/N=C/C1CC=CCC1)c1cc(-c2cccnc2)nc2ccccc12 (stereo unspecified),0,1,0,19,-9,8,/
